# Data published in ChEMBL document CHEMBL4689842, “EUbOPEN Chemogenomics Library wave 1” (2021).
# “And” between values parts separate entries of the source, which are not always exact repeats. Identical values can stand only once.
# Tested on: U2OS
# Assay: Multiplex assay against U2OS
# Assay type: toxicity, cell-based
# Settings: human
# Summary of the method: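 At seeding, live cells were stained with Hoechst33342, BioTracker Green Microtubule Cytoskeleton Dye, MitoTracker Red and Annexin V Alexa Fluor 680. After compound addition they were imaged on a CQ1 microscope at 37°C and 5% CO2, and CellPathfinder machine-learning gating sorted them into Hoechst high-intensity objects or normal cells, with normal cells further split into healthy, pyknosed or fragmented nuclei and pyknosed cells into mitotic or apoptotic. Tubulin, mitochondrial-mass and membrane-permeability phenotypes are given as per cents of cells with healthy nuclei.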
# [1] = 12 h, 1 µM, compound concentration 1 uM, replicate 1
# [2] = 12 h, 1 µM, compound concentration 1 uM, replicate 2
# [3] = 12 h, 10 µM, compound concentration 10 uM, replicate 1
# [4] = 12 h, 10 µM, compound concentration 10 uM, replicate 2
# [5] = 24 h, 1 µM, compound concentration 1 uM, replicate 1
# [6] = 24 h, 1 µM, compound concentration 1 uM, replicate 2
# [7] = 24 h, 10 µM, compound concentration 10 uM, replicate 1
# [8] = 24 h, 10 µM, compound concentration 10 uM, replicate 2
# [9] = 48 h, 10 µM, compound concentration 10 uM, replicate 1
# [10] = 48 h, 10 µM, compound concentration 10 uM, replicate 2
# [11] = 12 h, 0 µM, compound concentration 0 uM, replicate 1
# [12] = 12 h, 0 µM, compound concentration 0 uM, replicate 2
# [13] = 24 h, 0 µM, compound concentration 0 uM, replicate 1
# [14] = 24 h, 0 µM, compound concentration 0 uM, replicate 2
structure (smiles),measurement,setting,value
COCC(=O)NC/C=C/c1ccc2ncnc(Nc3ccc(Oc4ccc(C)nc4)c(C)c3)c2c1 [CP-724714],Population Apoptotic (%),[1],40% and 33%
same,Population Fragmented Nuclei (%),[1],7% and 4%
same,Population Healthy Nuclei (%),[1],80% and 89%
same,Population Hoechst High Intensity Objects (%),[1],3%
same,Population Membrane Permeable-Phenotype (%),[1],42% and 18%
same,Population Mitochondria Different-Phenotype (%),[1],29% and 18%
same,Population Mitotic Cells (%),[1],60% and 66%
same,Population Normal (%),[1],96%
same,Population Pyknosed Nuclei (%),[1],11% and 6%
same,Population Tubulin-Different-Phenotype (%),[1],18%
same,Total Cell Count,[1],178 and 153
same,Population Fragmented Nuclei (%),[2],3% and 8%
same,Population Healthy Nuclei (%),[2],82% and 87%
same,Population Hoechst High Intensity Objects (%),[2],6% and 4%
same,Population Membrane Permeable-Phenotype (%),[2],49% and 27%
same,Population Mitochondria Different-Phenotype (%),[2],43% and 20%
same,Population Mitotic Cells (%),[2],53% and 100%
same,Population Normal (%),[2],93% and 95%
same,Total Cell Count,[2],95 and 141
same,Population Apoptotic (%),[3],51%
same,Population Fragmented Nuclei (%),[3],17%
same,Population Healthy Nuclei (%),[3],62%
same,Population Hoechst High Intensity Objects (%),[3],13%
same,Population Membrane Permeable-Phenotype (%),[3],35%
same,Population Mitochondria Different-Phenotype (%),[3],87%
same,Population Mitotic Cells (%),[3],48%
same,Population Normal (%),[3],86%
same,Population Pyknosed Nuclei (%),[3],20%
same,Total Cell Count,[3],167
same,Population Apoptotic (%),[4],80%
same,Population Fragmented Nuclei (%),[4],18%
same,Population Healthy Nuclei (%),[4],63%
same,Population Hoechst High Intensity Objects (%),[4],11%
same,Population Membrane Permeable-Phenotype (%),[4],37%
same,Population Mitochondria Different-Phenotype (%),[4],94%
same,Population Mitotic Cells (%),[4],20%
same,Population Normal (%),[4],88%
same,Population Pyknosed Nuclei (%),[4],18%
same,Population Tubulin-Different-Phenotype (%),[4],100%
same,Total Cell Count,[4],62
same,Population Apoptotic (%),[5],50% and 38%
same,Population Fragmented Nuclei (%),[5],10% and 2%
same,Population Healthy Nuclei (%),[5],71% and 90%
same,Population Hoechst High Intensity Objects (%),[5],1% and 2%
same,Population Mitotic Cells (%),[5],50% and 61%
same,Population Normal (%),[5],98% and 97%
same,Population Pyknosed Nuclei (%),[5],17%
same,Total Cell Count,[5],186 and 209
same,Population Apoptotic (%),[6],62% and 36%
same,Population Fragmented Nuclei (%),[6],8% and 3%
same,Population Healthy Nuclei (%),[6],75% and 89%
same,Population Hoechst High Intensity Objects (%),[6],3% and 7%
same,Population Membrane Permeable-Phenotype (%),[6],40% and 20%
same,Population Mitochondria Different-Phenotype (%),[6],53% and 26%
same,Population Mitotic Cells (%),[6],37% and 63%
same,Population Normal (%),[6],96% and 92%
same,Population Pyknosed Nuclei (%),[6],15% and 6%
same,Total Cell Count,[6],106 and 180
same,Population Apoptotic (%),[7],60%
same,Population Fragmented Nuclei (%),[7],20%
same,Population Healthy Nuclei (%),[7],45%
same,Population Hoechst High Intensity Objects (%),[7],8%
same,Population Membrane Permeable-Phenotype (%),[7],46%
same,Population Mitochondria Different-Phenotype (%),[7],98%
same,Population Mitotic Cells (%),[7],39%
same,Population Normal (%),[7],91%
same,Population Pyknosed Nuclei (%),[7],33%
same,Population Tubulin-Different-Phenotype (%),[7],100%
same,Total Cell Count,[7],156
same,Population Fragmented Nuclei (%),[8],16%
same,Population Healthy Nuclei (%),[8],54%
same,Population Hoechst High Intensity Objects (%),[8],11%
same,Population Membrane Permeable-Phenotype (%),[8],51%
same,Population Mitochondria Different-Phenotype (%),[8],96%
same,Population Mitotic Cells (%),[8],40%
same,Population Normal (%),[8],88%
same,Population Pyknosed Nuclei (%),[8],28%
same,Total Cell Count,[8],60
same,Population Apoptotic (%),[9],76%
same,Population Fragmented Nuclei (%),[9],22%
same,Population Healthy Nuclei (%),[9],44%
same,Population Hoechst High Intensity Objects (%),[9],4%
same,Population Membrane Permeable-Phenotype (%),[9],57%
same,Population Mitochondria Different-Phenotype (%),[9],91%
same,Population Mitotic Cells (%),[9],23%
same,Population Normal (%),[9],95%
same,Population Pyknosed Nuclei (%),[9],32%
same,Population Tubulin-Different-Phenotype (%),[9],100%
same,Total Cell Count,[9],163
same,Population Apoptotic (%),[10],45%
same,Population Fragmented Nuclei (%),[10],14%
same,Population Healthy Nuclei (%),[10],52%
same,Population Hoechst High Intensity Objects (%),[10],14%
same,Population Membrane Permeable-Phenotype (%),[10],84%
same,Population Mitochondria Different-Phenotype (%),[10],96%
same,Population Mitotic Cells (%),[10],55%
same,Population Normal (%),[10],85%
same,Total Cell Count,[10],71
CCNc1cc(N[C@H]2CC[C@H](O)CC2)nc(Nc2ccc3c(ccn3Cc3ccccc3)c2)n1,Population Apoptotic (%),[11],37%
same,Population Fragmented Nuclei (%),[11],14%
same,Population Healthy Nuclei (%),[11],59%
same,Population Hoechst High Intensity Objects (%),[11],6%
same,Population Membrane Permeable-Phenotype (%),[11],39%
same,Population Mitochondria Different-Phenotype (%),[11],98%
same,Population Mitotic Cells (%),[11],62%
same,Population Normal (%),[11],93%
same,Population Pyknosed Nuclei (%),[11],25%
same,Population Tubulin-Different-Phenotype (%),[11],100%
same,Total Cell Count,[11],243
same,Population Apoptotic (%),[12],62%
same,Population Fragmented Nuclei (%),[12],20%
same,Population Healthy Nuclei (%),[12],57%
same,Population Hoechst High Intensity Objects (%),[12],7%
same,Population Membrane Permeable-Phenotype (%),[12],69%
same,Population Mitochondria Different-Phenotype (%),[12],100%
same,Population Mitotic Cells (%),[12],37%
same,Population Normal (%),[12],92%
same,Population Pyknosed Nuclei (%),[12],22%
same,Total Cell Count,[12],117
same,Population Apoptotic (%),[1],64%
same,Population Fragmented Nuclei (%),[1],4%
same,Population Healthy Nuclei (%),[1],81%
same,Population Hoechst High Intensity Objects (%),[1],1%
same,Population Membrane Permeable-Phenotype (%),[1],33%
same,Population Mitochondria Different-Phenotype (%),[1],30%
same,Population Mitotic Cells (%),[1],35%
same,Population Normal (%),[1],98%
same,Population Pyknosed Nuclei (%),[1],13%
same,Population Tubulin-Different-Phenotype (%),[1],88%
same,Total Cell Count,[1],129
same,Population Apoptotic (%),[2],42%
same,Population Fragmented Nuclei (%),[2],11%
same,Population Healthy Nuclei (%),[2],75%
same,Population Hoechst High Intensity Objects (%),[2],11%
same,Population Membrane Permeable-Phenotype (%),[2],18%
same,Population Mitochondria Different-Phenotype (%),[2],55%
same,Population Mitotic Cells (%),[2],57%
same,Population Normal (%),[2],88%
same,Population Tubulin-Different-Phenotype (%),[2],76%
same,Total Cell Count,[2],120
same,Population Apoptotic (%),[13],65%
same,Population Fragmented Nuclei (%),[13],14%
same,Population Healthy Nuclei (%),[13],46%
same,Population Hoechst High Intensity Objects (%),[13],4%
same,Population Membrane Permeable-Phenotype (%),[13],83%
same,Population Mitotic Cells (%),[13],34%
same,Population Normal (%),[13],95%
same,Population Pyknosed Nuclei (%),[13],39%
same,Population Tubulin-Different-Phenotype (%),[13],99%
same,Total Cell Count,[13],273
same,Population Apoptotic (%),[14],71%
same,Population Fragmented Nuclei (%),[14],23%
same,Population Healthy Nuclei (%),[14],47%
same,Population Hoechst High Intensity Objects (%),[14],10%
same,Population Membrane Permeable-Phenotype (%),[14],92%
same,Population Mitochondria Different-Phenotype (%),[14],100%
same,Population Mitotic Cells (%),[14],28%
same,Population Normal (%),[14],89%
same,Population Pyknosed Nuclei (%),[14],29%
same,Population Tubulin-Different-Phenotype (%),[14],100%
same,Total Cell Count,[14],121
same,Population Apoptotic (%),[5],33%
same,Population Fragmented Nuclei (%),[5],9%
same,Population Healthy Nuclei (%),[5],77%
same,Population Hoechst High Intensity Objects (%),[5],2%
same,Population Membrane Permeable-Phenotype (%),[5],22%
same,Population Mitochondria Different-Phenotype (%),[5],42%
same,Population Mitotic Cells (%),[5],66%
same,Population Normal (%),[5],97%
same,Population Pyknosed Nuclei (%),[5],12%
same,Population Tubulin-Different-Phenotype (%),[5],69%
same,Total Cell Count,[5],167
same,Population Apoptotic (%),[6],70%
same,Population Fragmented Nuclei (%),[6],14%
same,Population Healthy Nuclei (%),[6],71%
same,Population Hoechst High Intensity Objects (%),[6],9%
same,Population Membrane Permeable-Phenotype (%),[6],23%
same,Population Mitochondria Different-Phenotype (%),[6],53%
same,Population Mitotic Cells (%),[6],29%
same,Population Normal (%),[6],90%
same,Population Pyknosed Nuclei (%),[6],14%
same,Population Tubulin-Different-Phenotype (%),[6],65%
same,Total Cell Count,[6],132
